Molecular target: T1, Sodium- and chloride-dependent glycine transporter 1 (Homo sapiens, UniProt P48067)
T1 sequence (P48067 whole entry): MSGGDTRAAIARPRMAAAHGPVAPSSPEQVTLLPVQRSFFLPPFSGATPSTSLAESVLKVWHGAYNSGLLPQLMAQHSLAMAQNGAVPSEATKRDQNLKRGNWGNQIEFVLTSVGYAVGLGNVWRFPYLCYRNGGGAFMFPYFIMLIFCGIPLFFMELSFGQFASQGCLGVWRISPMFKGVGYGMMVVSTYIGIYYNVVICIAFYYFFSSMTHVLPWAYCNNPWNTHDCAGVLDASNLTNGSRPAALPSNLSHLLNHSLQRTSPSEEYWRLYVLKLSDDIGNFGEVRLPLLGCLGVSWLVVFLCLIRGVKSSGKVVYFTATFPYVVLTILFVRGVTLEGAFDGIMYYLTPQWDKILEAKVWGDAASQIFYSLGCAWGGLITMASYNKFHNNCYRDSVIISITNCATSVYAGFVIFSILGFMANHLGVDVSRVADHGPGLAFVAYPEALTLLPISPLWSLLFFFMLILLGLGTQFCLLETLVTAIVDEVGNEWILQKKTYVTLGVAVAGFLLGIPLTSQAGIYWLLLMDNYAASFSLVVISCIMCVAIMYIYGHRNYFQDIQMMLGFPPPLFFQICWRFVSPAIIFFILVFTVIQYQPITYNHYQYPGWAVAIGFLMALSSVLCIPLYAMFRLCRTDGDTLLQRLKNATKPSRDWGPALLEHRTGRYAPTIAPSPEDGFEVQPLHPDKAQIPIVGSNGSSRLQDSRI
Assay: Inhibition of human GlyT1 expressed in cells assessed as [3H]glycine uptake
Assay type: cell-based
Method in brief: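 [³H]-glycine uptake inhibition in cells transfected with human GlyT1. EC₅₀ values are the average of at least two independent experiments.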

Point of comparison: `COc1cc(C(F)(F)F)cc(SC)c1C(=O)N[C@]1(c2ccccc2)CCCN(C)C1`, EC50 0.18 µM. Against it:
- COc1cc(C(F)(F)F)cc(C(F)(F)F)c1C(=O)NC1(c2ccccc2)CCCN(C(C)=O)C1 (racemic) — higher, > 10 µM
- COc1cc(C(F)(F)F)cc(SC)c1C(=O)NC1(c2cccnc2)CCCN(C)C1 (racemic) — 3.3-fold lower, 0.054 µM
- CN1CCCC(NC(=O)c2ccc(C(F)(F)F)cc2)(c2ccccc2)C1 (racemic) — higher, > 10 µM
- COc1cccc(C(F)(F)F)c1C(=O)NC1(c2ccccc2)CCCN(C)C1 (racemic) — 8.3-fold higher, 1.5 µM
- CN1CCCC(NC(=O)c2ccc(C(F)(F)F)cc2F)(c2ccccc2)C1 (racemic) — 55-fold higher, 9.9 µM
- COc1cc(C(F)(F)F)cc(SC)c1C(=O)NC1(c2ccc(F)cc2)CCCN(C)C1 (racemic) — 6.9-fold lower, 0.026 µM
- COc1cc(C(F)(F)F)ccc1C(=O)NC1(c2ccccc2)CCCN(C)C1 (racemic) — 27-fold higher, 4.8 µM
- COc1cc(C(F)(F)F)cc(C(F)(F)F)c1C(=O)NC1(c2ccccc2)CCCN(C2CCCC2)C1 (racemic) — 1.5-fold higher, 0.27 µM
- COc1cc(C(F)(F)F)cc(SC)c1C(=O)NC1(c2ccc(Cl)cc2)CCCN(C)C1 (racemic) — 6.4-fold lower, 0.028 µM
- CN1CCCC(NC(=O)c2ccc(C(F)(F)F)cc2Br)(c2ccccc2)C1 (racemic) — 1.7-fold higher, 0.3 µM
- COc1cc(C(F)(F)F)cc(SC)c1C(=O)NC1(c2ccncc2)CCCN(C)C1 (racemic) — 3-fold lower, 0.06 µM
- COc1cc(C(F)(F)F)cc(C(F)(F)F)c1C(=O)NC1(c2ccccc2)CCCN(C(=O)c2ccccc2)C1 (racemic) — higher, > 10 µM
- COc1cc(C(F)(F)F)cc(SC)c1C(=O)NC1(c2ccccc2)CCCN(C)C1 (racemic) — 7.5-fold lower, 0.024 µM
- COc1cc(C(F)(F)F)cc(C(F)(F)F)c1C(=O)NC1(c2ccccc2)CCCN(C(C)C)C1 (racemic) — within 1.5-fold, 0.23 µM
- COc1cc(C(F)(F)F)cc(SC)c1C(=O)NC1(c2cccc(F)c2)CCCN(C)C1 (racemic) — 3.8-fold lower, 0.048 µM
- COc1cc(C(F)(F)F)cc(SC)c1C(=O)NC1(c2cnccn2)CCCN(C)C1 (racemic) — 9.3-fold higher, 1.67 µM
- CN1CCCC(NC(=O)c2ccc(C(F)(F)F)cc2C(F)(F)F)(c2ccccc2)C1 (racemic) — 3-fold higher, 0.54 µM
- COc1cc(C(F)(F)F)cc(SC)c1C(=O)NC1(c2ccc(C)cc2)CCCN(C)C1 (racemic) — within 1.5-fold, 0.23 µM
- CCN1CCCC(NC(=O)c2c(OC)cc(C(F)(F)F)cc2C(F)(F)F)(c2ccccc2)C1 (racemic) — within 1.5-fold, 0.23 µM
- COc1cc(C(F)(F)F)cc(C(F)(F)F)c1C(=O)NC1(c2ccccc2)CCCN(Cc2ccccc2)C1 (racemic) — 37-fold higher, 6.7 µM
- COc1cc(C(F)(F)F)cc(SC)c1C(=O)NC1(c2ccncn2)CCCN(C)C1 (racemic) — 9.4-fold higher, 1.7 µM
- COc1cc(C(F)(F)F)cc(SC)c1C(=O)NC1(c2cccc(Cl)c2)CCCN(C)C1 (racemic) — 7.2-fold lower, 0.025 µM
- COc1ccc(C2(NC(=O)c3c(OC)cc(C(F)(F)F)cc3SC)CCCN(C)C2)cc1 (racemic) — within 1.5-fold, 0.17 µM
- CN1CCCC(NC(=O)c2ccc(C(F)(F)F)cc2C#N)(c2ccccc2)C1 (racemic) — higher, > 10 µM
- COc1cc(C(F)(F)F)cc(C(F)(F)F)c1C(=O)NC1(c2ccccc2)CCCNC1 (racemic) — 3.7-fold higher, 0.66 µM
- COc1cc(C(F)(F)F)cc(C(F)(F)F)c1C(=O)NC1(c2ccccc2)CCCN(CC2CC2)C1 (racemic) — 2.1-fold higher, 0.38 µM
- COc1cc(C(F)(F)F)cc(C(F)(F)F)c1C(=O)NC1(c2ccccc2)CCCN(S(C)(=O)=O)C1 (racemic) — higher, > 10 µM
- COc1cccc(C2(NC(=O)c3c(OC)cc(C(F)(F)F)cc3SC)CCCN(C)C2)c1 (racemic) — 1.6-fold lower, 0.11 µM
- COc1cc(C(F)(F)F)cc(SC)c1C(=O)NC1(c2ncccn2)CCCN(C)C1 (racemic) — higher, > 10 µM
- CSc1cc(C(F)(F)F)ccc1C(=O)NC1(c2ccccc2)CCCN(C)C1 (racemic) — 2.7-fold lower, 0.067 µM
- COc1cc(C(F)(F)F)cc(SC)c1C(=O)NC1(c2ccc(F)cn2)CCCN(C)C1 (racemic) — the same, 0.18 µM
- Cc1cc(C(F)(F)F)ccc1C(=O)NC1(c2ccccc2)CCCN(C)C1 (racemic) — 1.8-fold higher, 0.32 µM
- CN1CCCC(NC(=O)c2ccc(Cl)cc2Cl)(c2ccccc2)C1 (racemic) — 3.7-fold higher, 0.67 µM

Molecular target: T1, Sodium- and chloride-dependent glycine transporter 1
Assay: Inhibition of GlyT1 (unknown origin)

For `COc1cc(C(F)(F)F)cc(C(F)(F)F)c1C(=O)NC1(c2ccccc2)CCCN(C)C1` (stereo not given), the IC50 was 0.14 µM.

Reference: ChEMBL document CHEMBL3259663, “3-Amido-3-aryl-piperidines: A Novel Class of Potent, Selective, and Orally Active GlyT1 Inhibitors” (ACS Med Chem Lett, 2014)
